Source: article PMC11661117 (bioRxiv, 2025)

Key:
[1] = tested on: HSV-1 strain K26 (GFP-expressing); format: cell-based; details: 2D monoculture
[2] = 3D bioprinted HSE, ALI model, tdTomato signal; format: cell-based, human; details: human
Method in brief: (§1)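 Bioprinted dermal base (fibrinogen, gelatin, collagen I) on a transwell membrane, with 20,000 keratinocytes seeded on top and tdTomato-labelled fibroblasts. Four days after air-lift, GFP HSV-1 K26 (MOI 0.1, in cornification medium) and test compound were added basally, and tissues fixed at 48 hpi. Imaging: 4X z-stack maximum projection, edge mask and ≥14.8 µm object filter. GFP and tdTomato were normalised to infected DMSO and uninfected controls (tdTomato floor 0). Triplicate dose-response, curve-classed.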

[3] = tested on: HSV-1 strain K26 (GFP-expressing); experiment: 3D bioprinted HSE, submerged model, apical HSV-1 infection, GFP signal; format: cell-based; details: for Emax: Human alphaherpesvirus 1, 48 h, read-out: submerged Max Inhibition (%); for submerged Curve Class: CRC class for HSV-1 inhibition
Method in brief: (§2)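 Skin equivalent: printed fibrin/gelatin/collagen dermis with tdTomato-labelled fibroblasts and 20,000 keratinocytes on a transwell. One day after keratinocyte seeding, GFP HSV-1 K26 (MOI 0.1) was added apically and test compound to the basal medium, and tissues fixed at 48 hpi. GFP and tdTomato total fluorescence were read from 4X z-stack maximum projections within a ~4 mm circular mask. Values were normalised to DMSO-infected and uninfected wells. Triplicate dose-response, curve-classed.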

[4] = 3D bioprinted HSE, submerged model, tdTomato signal; format: cell-based, human; details: human
Method in brief: as §2

[5] = tested on: HSV-1 strain K26 (GFP-expressing); format: cell-based; details: 2D monoculture; for selectivity ratio: read-out: selectivity index in fibroblasts
[6] = tested on: HSV-1 strain K26 (GFP-expressing); experiment: 3D bioprinted HSE, ALI model, basolateral HSV-1 infection, GFP signal; format: cell-based; details: for Emax: Human alphaherpesvirus 1, 48 h, read-out: ALI Max Inhibition (%); for ALI Curve Class: CRC class for HSV-1 inhibition
Method in brief: as §1

tdTomato fibroblasts [7] = experiment: 3D bioprinted HSE, ALI model, tdTomato signal; format: cell-based, human; details: read-out: ALI CC50; tdTomato fibroblasts, triplicate
Method in brief: as §1

tdTomato fibroblasts [8] = experiment: 3D bioprinted HSE, submerged model, tdTomato signal; format: cell-based, human; details: for CC50: read-out: submerged CC50, tdTomato fibroblasts, triplicate
Method in brief: as §2

primary keratinocytes = experiment: 2D cytotoxicity in uninfected primary keratinocytes; format: cell-based, human; details: absence of viral infection
[9] = Human alphaherpesvirus 1, read-out: submerged IC50 (μM)
[10] = Human alphaherpesvirus 1, read-out: ALI IC50 (μM)
[11] = read-out: submerged IC50, triplicate, 48HPI

Which “selectivity index in keratinocytes” value [1] does the source give for `Cc1nc(N(C)C(=O)Cc2ccc(-c3ccccn3)cc2)sc1S(N)(=O)=O` [Pritelivir] here?
The value was > 250.

And the CC50 at 48 h [2]?
Its CC50 at 48 h is > 10000 nM.

And the Emax [3]?
Its Emax is 94.6%.

And the IC50 [3, 9]?
The IC50 was 0.5 µM.

And the CC50 at 48 h [4]?
Its CC50 at 48 h is > 10000 nM.

What about the “selectivity index in fibroblasts” value [5] of the same compound?
Its value is > 400.

And the Emax [6]?
The Emax was 102%.

What about the IC50 [6, 10] of the same compound?
Its IC50 is 0.21 µM.

With `O=C(/C=C\n1cnc(-c2cc(C(F)(F)F)cc(C(F)(F)F)c2)n1)NNc1ccccn1` [Verdinexor] as the compound, how does the “inhibition of viral GFP expression in keratinocytes” value [1] read?
The value was “at least 50%”.

What about the CC50 at 48 h [2] of the same compound?
The CC50 at 48 h was > 10000 nM.

And the Emax [3]?
The Emax was 68.6%.

And the IC50 [3, 9]?
Its IC50 is 0.48 µM.

And the CC50 at 48 h [4]?
The CC50 at 48 h was > 10000 nM.

What about the Emax [6] of the same compound?
The Emax was 108%.

And the IC50 [6, 10]?
Its IC50 is 0.17 µM.

With `COc1ccc(-c2nc(N3CCOCC3)c3sc(CN(C)c4ncc(C(=O)NO)cn4)cc3n2)cn1` [Fimepinostat] as the compound, how does the “inhibition of viral GFP expression in keratinocytes” value [1] read?
Its value is “at least 50%”.

And the CC50 at 48 h [2]?
Its CC50 at 48 h is > 10000 nM.

What about the Emax [3] of the same compound?
The Emax was 87.4%.

What about the IC50 [3, 9] of the same compound?
The IC50 was 1.48 µM.

And the CC50 at 48 h [4]?
Its CC50 at 48 h is > 10000 nM.

What about the Emax [6] of the same compound?
Its Emax is 88.6%.

And the IC50 [6, 10]?
Its IC50 is < 0.04 µM.

What does the source list for `CC(C)c1cnn2c(NCc3ccccc3-n3cccn3)nc(OC3CCCNC3)nc12` (centres unmarked) [LDC4297]?
CC50 (tdTomato fibroblasts [7]): > 10000 nM; submerged Curve Class ([3]; triplicate): −2.1; IC50 [3, 11]: 0.68 µM; submerged Max Inhibition (%) ([3]; triplicate, 48HPI): 94.82%; CC50 (tdTomato fibroblasts [8]): > 10000 nM; ALI Curve Class ([6]; triplicate): −1.1; IC50 ([6]; read-out: ALI IC50, triplicate, 48HPI): 0.11 µM; ALI Max Inhibition (%) ([6]; triplicate, 48HPI): 99.87%

Which results are given for `CC(=O)O[C@H]1C[C@H](O[C@H]2[C@@H](O)C[C@H](O[C@H]3[C@@H](O)C[C@H](O[C@H]4CC[C@@]5(C)[C@H](CC[C@@H]6[C@@H]5C[C@@H](O)[C@]5(C)[C@@H](C7=CC(=O)OC7)CC[C@]65O)C4)O[C@@H]3C)O[C@@H]2C)O[C@H](C)[C@H]1O[C@@H]1O[C@H](CO)[C@@H](O)[C@H](O)[C@H]1O` [Lanatoside C]?
CC50 at 48 h [2]: > 10000 nM; Emax [3]: 107%; IC50 [3, 9]: 0.09 µM; CC50 at 48 h [4]: 2490 nM; selectivity ratio [5]: > 750; Emax [6]: 99.5%; IC50 [6, 10]: 0.08 µM; toxicity in keratinocytes (primary keratinocytes): showed toxicity in keratinocytes

With `CC1(C)CC(=O)c2c(C(F)(F)F)nn(-c3ccc(C(N)=O)c(N[C@H]4CC[C@H](O)CC4)c3)c2C1` [SNX-2112] as the compound, how does the CC50 at 48 h [2] read?
The CC50 at 48 h was > 10000 nM.

And the Emax [3]?
Its Emax is 102%.

What about the IC50 [3, 9] of the same compound?
The IC50 was 0.05 µM.

And the CC50 at 48 h [4]?
The CC50 at 48 h was 1140 nM.

What about the Emax [6] of the same compound?
Its Emax is 107%.

And the IC50 [6, 10]?
Its IC50 is < 0.04 µM.

And the toxicity in keratinocytes (primary keratinocytes)?
Its toxicity in keratinocytes is “showed toxicity in keratinocytes”.

For Fluoroemetine, which CC50 (tdTomato fibroblasts [7]) is on record?
Its CC50 is > 10000 nM.

What about the CC50 (tdTomato fibroblasts [8]) of the same compound?
Its CC50 is > 10000 nM.

For `Nc1nc2c(ncn2COCCO)c(=O)[nH]1` [Acyclovir], which IC50 ([3]; submerged tissues, assay validation, fig. S5) is on record?
Its IC50 is 0.36 µM.

What about the “cytotoxic effects on the fibroblasts” value (tdTomato fibroblasts [8]; submerged and ALI models, tdTomato signal) of the same compound?
Its value is “minimal cytotoxic effects”.

What about the IC50 ([6]; Human alphaherpesvirus 1) of the same compound?
Its IC50 is < 0.04 µM.

With `C=CC(=O)N1CC/C(=C\c2ccc(F)c([N+](=O)[O-])c2)C(=O)/C(=C/c2ccc(F)c([N+](=O)[O-])c2)C1` [VLX1570] as the compound, how does the CC50 (tdTomato fibroblasts [7]) read?
Its CC50 is > 10000 nM.

And the “submerged Curve Class” value ([3]; triplicate)?
The value was −2.5.

What about the IC50 [3, 11] of the same compound?
Its IC50 is 6.67 µM.

And the “submerged Max Inhibition (%)” value ([3]; triplicate, 48HPI)?
The value was 55.49%.

And the CC50 (tdTomato fibroblasts [8])?
Its CC50 is 8410 nM.

What about the “ALI Curve Class” value ([6]; triplicate) of the same compound?
The value was −1.1.

What about the IC50 [6, 10] of the same compound?
Its IC50 is 0.16 µM.

And the “ALI Max Inhibition (%)” value ([6]; triplicate, 48HPI)?
Its value is 101.22%.

With `Cc1cccc(C)c1N(CC(=O)Nc1ccc(-c2ncon2)cc1)C(=O)C1CCS(=O)(=O)CC1` [Amenamevir] as the compound, how does the “selectivity index in keratinocytes” value [1] read?
Its value is > 250.

What about the CC50 at 48 h [2] of the same compound?
Its CC50 at 48 h is > 10000 nM.

And the Emax [3]?
The Emax was 85.3%.

And the IC50 [3, 9]?
Its IC50 is 0.27 µM.

And the CC50 at 48 h [4]?
Its CC50 at 48 h is > 10000 nM.

What about the “selectivity index in fibroblasts” value [5] of the same compound?
The value was > 400.

And the Emax [6]?
The Emax was 112%.

And the IC50 [6, 10]?
Its IC50 is 0.16 µM.

Which results are given for `Nc1ccn([C@@H]2O[C@H](CO)[C@@H](O)C2(F)F)c(=O)n1` [Gemcitabine]?
CC50 at 48 h [2]: > 10000 nM; Emax [3]: 99.8%; IC50 [3, 9]: 0.19 µM; CC50 at 48 h [4]: > 10000 nM; selectivity ratio [5]: > 750; Emax [6]: 102%; IC50 [6, 10]: 0.16 µM; toxicity in keratinocytes (primary keratinocytes): showed toxicity in keratinocytes

What does the source list for `O=C(Nc1ccc([N+](=O)[O-])cc1Cl)c1cc(Cl)ccc1O` [Niclosamide]?
CC50 at 48 h [2]: > 10000 nM; Emax [3]: 97.1%; IC50 [3, 9]: 0.39 µM; CC50 at 48 h [4]: > 10000 nM; Emax [6]: 98.7%; IC50 [6, 10]: 0.11 µM
